Measurements taken from ChEMBL document CHEMBL1123918, “Thromboxane synthetase inhibitors and antihypertensive agents. 4. N-[(1H-imidazol-1-yl)alkyl] derivatives of quinazoline-2,4(1H,3H)-diones, quinazolin-4(3H)-ones, and 1,2,3-benzotriazin-4(3H)-ones” (J Med Chem, 1987).
Active and inactive are the calls of the source. No cut-off for these calls is given here.

Experiments:
[1] = test system: Oryctolagus cuniculus; experiment: Tested for inhibition of thromboxane formation in rabbit platelets at 0.5 hr by administration of 0.5 mg/kg/h perfused dose; assay type: functional
Procedure, shortened: (§1)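 Rabbits given compound in 0.9% sterile saline IV, as a bolus or by infusion pump. Blood drawn 5 min predose and at 0.5, 1, 2 and 3 h, then clotted 2 h at 37 °C and held 2 h on ice. Serum mixed with indomethacin, stored at -20 °C, and diluted in pH 7.4 phosphate buffer. TXB2 measured by direct RIA.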

[2] = test system: Oryctolagus cuniculus; experiment: Tested for inhibition of thromboxane formation in rabbit platelets at 2 hr by administration of 0.3 mg/kg intravenous bolus dose; assay type: functional; procedure, shortened: as §1
[3] = test system: Oryctolagus cuniculus; experiment: Tested for inhibition of thromboxane formation in rabbit platelets at 3 hr by administration of 0.1 mg/kg intravenous bolus dose; assay type: functional; procedure, shortened: as §1
[4] = test system: Oryctolagus cuniculus; experiment: Tested for inhibition of thromboxane formation in rabbit platelets at 0.5 hr by administration of 0.1 mg/kg intravenous bolus dose; assay type: functional; procedure, shortened: as §1
[5] = species on record: Homo sapiens; experiment: Tested for inhibition of thromboxane formation in human platelets; assay type: functional
Procedure, shortened: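 Platelets from four healthy human volunteers were isolated with a small amount of prostaglandin E1 to prevent aggregation, then treated with compound, standard or vehicle. TXB2 measured by direct RIA. IC50 is read graphically from percent inhibition vs log concentration curves.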

[6] = test system: Oryctolagus cuniculus; experiment: Tested for inhibition of thromboxane formation in rabbit platelets at 1.0 hr by administration of 0.3 mg/kg intravenous bolus dose; assay type: functional; procedure, shortened: as §1
[7] = test system: Oryctolagus cuniculus; experiment: Tested for inhibition of thromboxane formation in rabbit platelets at 3 hr by administration of 0.3 mg/kg intravenous bolus dose; assay type: functional; procedure, shortened: as §1
[8] = test system: Oryctolagus cuniculus; experiment: Tested for inhibition of thromboxane formation in rabbit platelets at 1.0 hr by administration of 0.5 mg/kg/h perfused dose; assay type: functional; procedure, shortened: as §1
[9] = test system: Oryctolagus cuniculus; experiment: Tested for inhibition of thromboxane formation in rabbit platelets at 1.0 hr by administration of 0.1 mg/kg intravenous bolus dose; assay type: functional; procedure, shortened: as §1
[10] = test system: Oryctolagus cuniculus; experiment: Tested for inhibition of thromboxane formation in rabbit platelets at 0.5 hr by administration of 0.3 mg/kg intravenous bolus dose; assay type: functional; procedure, shortened: as §1
[11] = test system: Oryctolagus cuniculus; experiment: Tested for inhibition of thromboxane formation in rabbit platelets at 2 hr by administration of 0.1 mg/kg intravenous bolus dose; assay type: functional; procedure, shortened: as §1
[12] = target: T1, Thromboxane-A synthase (Rattus norvegicus) (UniProt P49430); experiment: Tested for antihypertensive activity in spontaneously hypertensive rats at 100 mg/kg peroral dosage for 2 days; I is inactive; assay type: functional, organism-based; set-up: dose 100 mg/kg
T1 sequence (whole entry): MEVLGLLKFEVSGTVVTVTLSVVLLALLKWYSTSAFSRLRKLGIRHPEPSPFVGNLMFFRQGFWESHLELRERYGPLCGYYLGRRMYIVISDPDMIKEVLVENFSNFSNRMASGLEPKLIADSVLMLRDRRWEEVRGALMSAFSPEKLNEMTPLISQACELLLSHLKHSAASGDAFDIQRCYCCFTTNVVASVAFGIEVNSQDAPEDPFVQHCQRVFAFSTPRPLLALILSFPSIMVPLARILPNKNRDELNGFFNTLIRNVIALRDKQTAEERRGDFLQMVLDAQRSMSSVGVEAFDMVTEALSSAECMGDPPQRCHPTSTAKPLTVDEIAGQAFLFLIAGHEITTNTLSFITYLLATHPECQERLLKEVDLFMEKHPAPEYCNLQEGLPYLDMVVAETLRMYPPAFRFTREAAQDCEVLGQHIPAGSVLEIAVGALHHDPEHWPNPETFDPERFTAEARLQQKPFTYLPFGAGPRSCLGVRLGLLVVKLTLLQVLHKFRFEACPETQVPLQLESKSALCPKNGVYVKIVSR
Procedure, shortened: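 Male 16-week-old Okamoto SHR (mean arterial pressure about 170 mmHg) gavaged with compound suspended in 2% preboiled starch (50 mg/mL) at 100 mg/kg or less, with 0.9% NaCl load 25 mL/kg; identical second dose without saline 24 h later. Mean arterial pressure measured 28 h after first dose; one to three rats per compound.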

[13] = test system: Oryctolagus cuniculus; experiment: Tested for inhibition of thromboxane formation in rabbit platelets at 1.0 hr by administration of 10 mg/kg intravenous bolus dose; assay type: functional; procedure, shortened: as §1
[14] = test system: Oryctolagus cuniculus; experiment: Tested for inhibition of thromboxane formation in rabbit platelets at 3 hr by administration of 10 mg/kg intravenous bolus dose; assay type: functional; procedure, shortened: as §1
[15] = target: T2, Thromboxane-A synthase (Rattus norvegicus, UniProt P49430); experiment: Tested for inhibition of thromboxane synthetase from spontaneously hypertensive rats
T2 sequence (P49430 whole entry): T1 sequence (whole entry)
Procedure, shortened: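 Washed SHR platelets in oxygenated Krebs phosphate buffer pH 7.4 (4.5-6.0 X 10^4 platelets/µL) incubated with vehicle or drug 10 min at 37 °C; stopped with ice and citric acid. TXB2 measured by direct RIA. Percent inhibition is relative to vehicle controls after background subtraction. IC50 is read from a plot of inhibition vs log concentration.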

Row | IC50 [5] [nM] | Activity [12] | IC50 [15] [nM] | SMILES | inhibition in vivo at 0.5 mg/kg/h [1] [%] | inhibition in vivo at 0.3 mg/kg [2] [%] | inhibition in vivo at 0.1 mg/kg [3] [%] | inhibition in vivo at 0.1 mg/kg [4] [%] | inhibition in vivo at 0.3 mg/kg [6] [%] | inhibition in vivo at 0.3 mg/kg [7] [%] | inhibition in vivo at 0.5 mg/kg [8] [%] | inhibition in vivo at 0.1 mg/kg [9] [%] | inhibition in vivo at 0.3 mg/kg [10] [%] | inhibition in vivo at 0.1 mg/kg [11] [%] | inhibition in vivo at 10 mg/kg [13] [%] | inhibition in vivo at 10 mg/kg [14] [%]
1 | 21.2 | – | – | CC(Cn1ccnc1)Cn1c(=O)[nH]c2cc(Cl)ccc2c1=O (stereo unspecified) | 95.9 | 60.8 | 46.2 | 73.6 | 82.8 | 53.1 | 98.1 | 62.8 | 88.9 | 39.5 | – | –
2 | 5030 | inactive | – | O=C(O)c1ccc(OCCn2ccnc2)cc1 [DAZOXIBEN] | – | 13.6 | – | – | 30.1 | 22.8 | – | – | 45.9 | – | 94.7 | 74.5
3 | – | inactive | 20 | Cc1ccc2[nH]c(=O)n(CCCn3ccnc3)c(=O)c2c1 | – | – | – | – | – | – | – | – | – | – | – | –
